Measurements as given in ChEMBL document CHEMBL1153089, “Synthesis, antibacterial activities and molecular docking studies of peptide and Schiff bases as targeted antibiotics” (Bioorg Med Chem, 2009).
Values after ≈ are worked out from the molar mass of the structure shown.

Tests used:
[1] = target: T1, 3-oxoacyl-[acyl-carrier-protein] synthase 3 (Escherichia coli, UniProt C3TDZ2); assay: Inhibition of Escherichia coli Beta-ketoacyl-ACP synthase III expressed in Escherichia coli BL21 (DE3) by liquid scintillation counting
T1 sequence (C3TDZ2 whole entry): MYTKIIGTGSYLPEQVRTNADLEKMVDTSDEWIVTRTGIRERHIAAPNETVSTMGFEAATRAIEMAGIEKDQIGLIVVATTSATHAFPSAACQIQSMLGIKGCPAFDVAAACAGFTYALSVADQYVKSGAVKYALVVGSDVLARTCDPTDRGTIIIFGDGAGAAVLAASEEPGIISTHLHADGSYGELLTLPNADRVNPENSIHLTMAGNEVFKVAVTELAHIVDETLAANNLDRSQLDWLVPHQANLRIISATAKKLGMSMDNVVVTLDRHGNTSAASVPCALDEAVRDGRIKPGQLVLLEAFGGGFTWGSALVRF
Method in brief: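 His-tagged E. coli KAS III from pET30 in BL21(DE3), purified on Ni-NTA and stored in 20 mM Tris pH 7.6, 100 mM NaCl, 1 mM DTT, 20% glycerol. The radiometric assay precipitated product with ice-cold 10% TCA and redissolved it in 0.5 M NaOH. ³H incorporation was counted by liquid scintillation. Inhibitors were added from DMSO stock, with final DMSO ≤2%. IC50 was determined.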

Escherichia coli = assay: Antimicrobial activity against Escherichia coli ATCC 35218 after 24 hrs by MTT assay; format: functional; details: ATCC 35218, 24 h
Method in brief: (§1)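 MIC by broth microdilution in Mueller–Hinton medium. Compounds were serially diluted in DMSO in the medium. Inoculum was about 10⁵ cfu/mL. Plates were incubated at 37 °C for 24 h. MIC was read visually with MTT colorimetric staining.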

Pseudomonas aeruginosa = assay: Antimicrobial activity against Pseudomonas aeruginosa ATCC 13525 after 24 hrs by MTT assay; format: functional; details: ATCC 13525, 24 h; method in brief: as §1
Bacillus subtilis = assay: Antimicrobial activity against Bacillus subtilis ATCC 6633 after 24 hrs by MTT assay; format: functional; details: ATCC 6633, 24 h; method in brief: as §1
Staphylococcus aureus = assay: Antimicrobial activity against Staphylococcus aureus ATCC 6538 after 24 hrs by MTT assay; format: functional; details: ATCC 6538, 24 h; method in brief: as §1

SMILES	IC50 [1] [µM]	MIC (Escherichia coli) [µg/mL]	MIC (Pseudomonas aeruginosa) [µg/mL]	MIC (Bacillus subtilis) [µg/mL]	MIC (Staphylococcus aureus) [µg/mL]
Oc1ccccc1/C=N/CCCCCC/N=C/c1ccccc1O	44.6				
O=C(NCCCCCCNC(=O)c1ccccc1O)c1ccccc1O	> 140				
O=C(NCCCNC(=O)c1ccccc1O)c1ccccc1O	41.8				
O=C(NCCCC/N=C/c1cc(Br)ccc1O)c1ccccc1O	16				
O=C(NCCCCCC/N=C/c1cc(F)ccc1O)c1ccccc1O	112				
Oc1ccccc1/C=N/CCC/N=C/c1ccccc1O	43.4				
O=C(NCC/N=C/c1cc(Br)ccc1O)c1ccccc1O	17.1				
O=C(NCCCC/N=C/c1cc(F)ccc1O)c1ccccc1O	19.2				
O=C(NCCCCNC(=O)c1ccccc1O)c1ccccc1O	38.3				
Oc1ccccc1/C=N/CCCC/N=C/c1ccccc1O	44				
O=C(NCCCCCC/N=C/c1cc(Cl)cc(Cl)c1O)c1ccccc1O	> 122				
O=C(NCC/N=C/c1cc(I)cc(I)c1O)c1ccccc1O	23.7				
O=C(NCCCCCC/N=C/c1cc(Br)ccc1O)c1ccccc1O	29.9				
Oc1ccccc1/C=N/CC/N=C/c1ccccc1O	> 186				
O=C(NCCC/N=C/c1ccccc1O)c1ccccc1O	41.9				
O=C(NCCCCCC/N=C/c1ccccc1O)c1ccccc1O	65.1				
O=C(NCCCCCC/N=C/c1cc(Br)cc(Br)c1O)c1ccccc1O	12.5				
O=C(NCCCCCC/N=C/c1cc(I)cc(I)c1O)c1ccccc1O	25.8				
O=C(NCCCCCC/N=C/c1c(O)ccc2ccccc12)c1ccccc1O	> 128				
O=C(NCCC/N=C/c1cc(Br)cc(Br)c1O)c1ccccc1O	13.8				
O=C(NCC/N=C/c1ccccc1O)c1ccccc1O	25.5				
O=C(NCC/N=C/c1c(O)ccc2ccccc12)c1ccccc1O	29.2				
O=C(NCCNC(=O)c1ccccc1O)c1ccccc1O	55				
O=C(NCCCCCC/N=C/c1cc(I)ccc1O)c1ccccc1O	56.9				
O=C(NCCC/N=C/c1cc(I)cc(I)c1O)c1ccccc1O	23.5				
O=C(NCC/N=C/c1cc(F)ccc1O)c1ccccc1O	34.2				
O=C(NCCCC/N=C/c1ccccc1O)c1ccccc1O	43.4				
O=C(NCCCCCC/N=C/c1cc(Cl)ccc1O)c1ccccc1O	26.7				

The next compounds have a lower IC50 [1] than those just listed; values first:

IC50 [1] [µM]	MIC (Escherichia coli) [µg/mL]	MIC (Pseudomonas aeruginosa) [µg/mL]	MIC (Bacillus subtilis) [µg/mL]	MIC (Staphylococcus aureus) [µg/mL]	SMILES
2.75	25 (≈ 60.9 µM)	> 50	> 50	25 (≈ 60.9 µM)	O=C(NCC/N=C/c1cc(I)ccc1O)c1ccccc1O
7.08	1.56 (≈ 4.42 µM)	> 50	3.13 (≈ 8.86 µM)	> 50	O=C(NCC/N=C/c1cc(Cl)cc(Cl)c1O)c1ccccc1O
8.69					O=C(NCC/N=C/c1cc(Cl)ccc1O)c1ccccc1O
1.22	6.25 (≈ 14.1 µM)	12.5 (≈ 28.3 µM)	1.56 (≈ 3.53 µM)	12.5 (≈ 28.3 µM)	O=C(NCC/N=C/c1cc(Br)cc(Br)c1O)c1ccccc1O
8.61	> 50	12.5 (≈ 35.9 µM)	25 (≈ 71.8 µM)	25 (≈ 71.8 µM)	O=C(NCCC/N=C/c1c(O)ccc2ccccc12)c1ccccc1O
7.49					O=C(NCCC/N=C/c1cc(Cl)cc(Cl)c1O)c1ccccc1O
5.56	3.13 (≈ 9.89 µM)	1.56 (≈ 4.93 µM)	25 (≈ 79 µM)	1.56 (≈ 4.93 µM)	O=C(NCCC/N=C/c1cc(F)ccc1O)c1ccccc1O
3.54	3.13 (≈ 7.38 µM)	6.25 (≈ 14.7 µM)	25 (≈ 58.9 µM)	> 50	O=C(NCCC/N=C/c1cc(I)ccc1O)c1ccccc1O
0.875	0.39 (≈ 1.03 µM)	3.13 (≈ 8.3 µM)	1.56 (≈ 4.14 µM)	3.13 (≈ 8.3 µM)	O=C(NCCC/N=C/c1cc(Br)ccc1O)c1ccccc1O
7.74					O=C(NCCCC/N=C/c1cc(Cl)cc(Cl)c1O)c1ccccc1O
6.61					O=C(NCCCC/N=C/c1cc(Br)cc(Br)c1O)c1ccccc1O
11.1					O=C(NCCCC/N=C/c1cc(I)cc(I)c1O)c1ccccc1O
8.55					O=C(NCCCC/N=C/c1c(O)ccc2ccccc12)c1ccccc1O
6.69	> 50	12.5 (≈ 36 µM)	25 (≈ 72.1 µM)	25 (≈ 72.1 µM)	O=C(NCCCC/N=C/c1cc(Cl)ccc1O)c1ccccc1O
4.93	25 (≈ 75.1 µM)	> 50	> 50	> 50	O=C(NCCC/N=C/c1cc(Cl)ccc1O)c1ccccc1O
1.48	6.25 (≈ 14.3 µM)	3.13 (≈ 7.14 µM)	1.56 (≈ 3.56 µM)	> 50	O=C(NCCCC/N=C/c1cc(I)ccc1O)c1ccccc1O
